Measurements: ChEMBL document CHEMBL2384906, “Biological activity, design, synthesis and structure activity relationship of some novel derivatives of curcumin containing sulfonamides” (Eur J Med Chem, 2013)
Values after ≈ are worked out from the molar mass of the structure shown. Active and inactive are the calls of the source. The calls are words filed in the database; no cut-off is given here.

Key:
Mus musculus = assay: Antiinflammatory activity in mouse assessed as inhibition of carrageenan-induced increase in paw volume at 200 mg/kg administered 1 hr prior to carrageenan challenge measured after 3 hrs relative to control; format: functional
In short: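 Mice were fasted 2 h and placed in groups of five. Controls received saline i.p. Phenylbutazone was given at 100 mg/kg i.p., curcumin at 200 mg/kg i.p., and derivatives at 200 mg/kg. After 1 h, 0.1 mL of 1% carrageenan in saline was injected subplantar into the right hind paw. Paw volume was followed by plethysmometer for 3 h, and % inhibition was calculated as (Vc − Vt)/Vc × 100.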

HCT-116 = assay: Cytotoxicity against human HCT116 cells after 24 hrs by MTT assay; format: functional, cell-based
In short: (§1)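 The MTT assay seeded 5 × 10⁴ cells per well and grew them 24 h in RPMI 1640 with compound at 2.5–200 µM. Medium without cells was the blank and adriamycin the positive control. MTT was added for 4 h at 37 °C, formazan was solubilised, and absorbance was read at 570 nm. IC50 is the concentration that cuts viability 50% against untreated cells.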

QG-56 = assay: Cytotoxicity against human QG56 cells after 24 hrs by MTT assay; format: functional, cell-based; in short: as §1
HeLa = assay: Cytotoxicity against human HeLa cells after 24 hrs by MTT assay; format: functional, cell-based; in short: as §1
HepG2 = assay: Cytotoxicity against human HepG2 cells after 24 hrs by MTT assay; format: functional, cell-based; in short: as §1
Trichoderma viride [1] = assay: Antifungal activity against Trichoderma viride MTCC 1107 after 48 hrs; format: functional; settings: MTCC 1107, 48 h
Trichoderma viride [2] = assay: Antifungal activity against Trichoderma viride MTCC 1107 assessed as zone of inhibition at 20 uM after 48 hrs by disc diffusion method; format: functional; settings: MTCC 1107, 48 h, read-out: IZ
In short: (§2)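 Spores from 4-day potato dextrose agar cultures, suspended in sterile water at 1.5 × 10⁵ CFU/mL. 0.2 mL was spread on potato dextrose agar. 5 mm filter-paper discs soaked with test compound were laid on the lawn. Incubation was 48 h at 28 °C, then the inhibition zone was measured in mm. Fluconazole was the positive control and acetone the negative control.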

Trichoderma viride [3] = assay: Antifungal activity against Trichoderma viride MTCC 1107 assessed as zone of inhibition at 40 uM after 48 hrs by disc diffusion method; format: functional; settings: MTCC 1107, 48 h, read-out: IZ; in short: as §2
Trichoderma viride [4] = assay: Antifungal activity against Trichoderma viride MTCC 1107 assessed as zone of inhibition at 80 uM after 48 hrs by disc diffusion method; format: functional; settings: MTCC 1107, 48 h, read-out: IZ; in short: as §2
Curvularia lunata [5] = assay: Antifungal activity against Curvularia lunata MTCC 581 after 48 hrs; format: functional; settings: MTCC 581, 48 h
Curvularia lunata [6] = assay: Antifungal activity against Curvularia lunata MTCC 581 assessed as zone of inhibition at 20 uM after 48 hrs by disc diffusion method; format: functional; settings: MTCC 581, 48 h, read-out: IZ; in short: as §2
Curvularia lunata [7] = assay: Antifungal activity against Curvularia lunata MTCC 581 assessed as zone of inhibition at 40 uM after 48 hrs by disc diffusion method; format: functional; settings: MTCC 581, 48 h, read-out: IZ; in short: as §2
Aspergillus flavus [8] = assay: Antifungal activity against Aspergillus flavus MTCC 1021 after 48 hrs; format: functional; settings: MTCC 1021, 48 h
Curvularia lunata [9] = assay: Antifungal activity against Curvularia lunata MTCC 581 assessed as zone of inhibition at 80 uM after 48 hrs by disc diffusion method; format: functional; settings: MTCC 581, 48 h, read-out: IZ; in short: as §2
Aspergillus flavus [10] = assay: Antifungal activity against Aspergillus flavus MTCC 1021 assessed as zone of inhibition at 20 uM after 48 hrs by disc diffusion method; format: functional; in short: as §2
Aspergillus flavus [11] = assay: Antifungal activity against Aspergillus flavus MTCC 1021 assessed as zone of inhibition at 40 uM after 48 hrs by disc diffusion method; format: functional; settings: MTCC 1021, 48 h, read-out: IZ; in short: as §2
Aspergillus flavus [12] = assay: Antifungal activity against Aspergillus flavus MTCC 1021 assessed as zone of inhibition at 80 uM after 48 hrs by disc diffusion method; format: functional; settings: MTCC 1021, 48 h, read-out: IZ; in short: as §2
Aspergillus niger [13] = assay: Antifungal activity against Aspergillus niger MTCC 1108 after 48 hrs; format: functional; settings: MTCC 1108, 48 h
Aspergillus niger [14] = assay: Antifungal activity against Aspergillus niger MTCC 1108 assessed as zone of inhibition at 20 uM after 48 hrs by disc diffusion method; format: functional; settings: MTCC 1108, 48 h, read-out: IZ; in short: as §2
Aspergillus niger [15] = assay: Antifungal activity against Aspergillus niger MTCC 1108 assessed as zone of inhibition at 40 uM after 48 hrs by disc diffusion method; format: functional; settings: MTCC 1108, 48 h, read-out: IZ; in short: as §2
Aspergillus niger [16] = assay: Antifungal activity against Aspergillus niger MTCC 1108 assessed as zone of inhibition at 80 uM after 48 hrs by disc diffusion method; format: functional; settings: MTCC 1108, 48 h, read-out: IZ; in short: as §2
Escherichia coli [17] = assay: Antimicrobial activity against Escherichia coli ATCC 35218 after 24 hrs by broth micro serial dilution method; format: functional; settings: ATCC 35218, 24 h
In short: (§3)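 This was broth microdilution in autoclaved Mueller-Hinton broth. 150 µL of compound per well was serially diluted […], and 50 µL of test organism was added. Plates were incubated 24 h at 37 °C and optical density was read.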

Escherichia coli [18] = assay: Antimicrobial activity against Escherichia coli ATCC 35218 assessed as diameter of inhibition zone at 20 uM after 24 hrs by Kirby -Baur disc diffusion method; format: functional; settings: ATCC 35218, 24 h, read-out: DIZ
In short: (§4)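 Kirby-Bauer disc diffusion was used. Acetone stocks (160 µM) were serially doubled down to 80, 40 and 20 µM. 4 µL of each went onto 5 mm sterile paper discs, which were dried 30 min at 50 °C. Inoculum was 1.5 × 10⁸ CFU/mL diluted to 3 × 10² CFU/mL, and 50 µL was spread on Mueller-Hinton agar. After 24 h at 37 °C the inhibition-zone diameter was measured. Ciprofloxacin served as positive control.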

Escherichia coli [19] = assay: Antimicrobial activity against Escherichia coli ATCC 35218 assessed as diameter of inhibition zone at 40 uM after 24 hrs by Kirby -Baur disc diffusion method; format: functional; settings: ATCC 35218, 24 h, read-out: DIZ; in short: as §4
Escherichia coli [20] = assay: Antimicrobial activity against Escherichia coli ATCC 35218 assessed as diameter of inhibition zone at 80 uM after 24 hrs by Kirby -Baur disc diffusion method; format: functional; settings: ATCC 35218, 24 h, read-out: DIZ; in short: as §4
Pseudomonas aeruginosa [21] = assay: Antimicrobial activity against Pseudomonas aeruginosa ATCC 15499 after 24 hrs by broth micro serial dilution method; format: functional; settings: ATCC 15499, 24 h; in short: as §3
Pseudomonas aeruginosa [22] = assay: Antimicrobial activity against Pseudomonas aeruginosa ATCC 15499 assessed as diameter of inhibition zone at 20 uM after 24 hrs by Kirby -Baur disc diffusion method; format: functional; settings: ATCC 15499, 24 h, read-out: DIZ; in short: as §4
Pseudomonas aeruginosa [23] = assay: Antimicrobial activity against Pseudomonas aeruginosa ATCC 15499 assessed as diameter of inhibition zone at 40 uM after 24 hrs by Kirby -Baur disc diffusion method; format: functional; settings: ATCC 15499, 24 h, read-out: DIZ; in short: as §4
Pseudomonas aeruginosa [24] = assay: Antimicrobial activity against Pseudomonas aeruginosa ATCC 15499 assessed as diameter of inhibition zone at 80 uM after 24 hrs by Kirby -Baur disc diffusion method; format: functional; settings: ATCC 15499, 24 h, read-out: DIZ; in short: as §4
Salmonella typhi [25] = assay: Antimicrobial activity against Salmonella typhi ATCC 23564 after 24 hrs by broth micro serial dilution method; format: functional, Salmonella enterica subsp. enterica serovar Typhi; settings: Salmonella enterica, ATCC 23564, 24 h
Salmonella typhi [26] = assay: Antimicrobial activity against Salmonella typhi ATCC 23564 assessed as diameter of inhibition zone at 20 uM after 24 hrs by Kirby -Baur disc diffusion method; format: functional, Salmonella enterica subsp. enterica serovar Typhi; settings: Salmonella enterica, ATCC 23564, 24 h; read-out: DIZ
Salmonella typhi [27] = assay: Antimicrobial activity against Salmonella typhi ATCC 23564 assessed as diameter of inhibition zone at 40 uM after 24 hrs by Kirby -Baur disc diffusion method; format: functional, Salmonella enterica subsp. enterica serovar Typhi; settings: Salmonella enterica, ATCC 23564, 24 h; read-out: DIZ
Salmonella typhi [28] = assay: Antimicrobial activity against Salmonella typhi ATCC 23564 assessed as diameter of inhibition zone at 80 uM after 24 hrs by Kirby -Baur disc diffusion method; format: functional, Salmonella enterica subsp. enterica serovar Typhi; settings: Salmonella enterica, ATCC 23564, 24 h; read-out: DIZ
Bacillus cereus [29] = assay: Antimicrobial activity against Bacillus cereus MTCC 7350 after 24 hrs by broth micro serial dilution method; format: functional; settings: MTCC 7350, 24 h; in short: as §3
Bacillus cereus [30] = assay: Antimicrobial activity against Bacillus cereus MTCC 7350 assessed as diameter of inhibition zone at 20 uM after 24 hrs by Kirby -Baur disc diffusion method; format: functional; in short: as §4
Bacillus cereus [31] = assay: Antimicrobial activity against Bacillus cereus MTCC 7350 assessed as diameter of inhibition zone at 40 uM after 24 hrs by Kirby -Baur disc diffusion method; format: functional; settings: MTCC 7350, 24 h, read-out: DIZ; in short: as §4
Bacillus cereus [32] = assay: Antimicrobial activity against Bacillus cereus MTCC 7350 assessed as diameter of inhibition zone at 80 uM after 24 hrs by Kirby -Baur disc diffusion method; format: functional; settings: MTCC 7350, 24 h, read-out: DIZ; in short: as §4
Staphylococcus aureus [33] = assay: Antimicrobial activity against Staphylococcus aureus ATCC 11632 after 24 hrs by broth micro serial dilution method; format: functional; settings: ATCC 11632, 24 h; in short: as §3
Staphylococcus aureus [34] = assay: Antimicrobial activity against Staphylococcus aureus ATCC 11632 assessed as diameter of inhibition zone at 20 uM after 24 hrs by Kirby -Baur disc diffusion method; format: functional; settings: ATCC 11632, 24 h, read-out: DIZ; in short: as §4
Staphylococcus aureus [35] = assay: Antimicrobial activity against Staphylococcus aureus ATCC 11632 assessed as diameter of inhibition zone at 40 uM after 24 hrs by Kirby -Baur disc diffusion method; format: functional; settings: ATCC 11632, 24 h, read-out: DIZ; in short: as §4
Staphylococcus aureus [36] = assay: Antimicrobial activity against Staphylococcus aureus ATCC 11632 assessed as diameter of inhibition zone at 80 uM after 24 hrs by Kirby -Baur disc diffusion method; format: functional; settings: ATCC 11632, 24 h, read-out: DIZ; in short: as §4

## COc1cc(/C=C/C(O)=C/C(/C=C/c2ccc(O)c(OC)c2)=N/c2ccc(S(=O)(=O)Nc3nc(C)cc(C)n3)cc2)ccc1O
Mus musculus
  inhibition in vivo at 200 mg/kg: 38.7%
HCT-116
  IC50: 25 µM
QG-56
  IC50: 50 µM
HeLa
  IC50: 25 µM
HepG2
  IC50: 25 µM
Trichoderma viride [1]
  MIC: 20 µM (≈ 12.6 µg/mL)
Trichoderma viride [2]
  zone of inhibition at 20 µM: 18 mm
Trichoderma viride [3]
  zone of inhibition at 40 µM: 19 mm
Trichoderma viride [4]
  zone of inhibition at 80 µM: 22 mm
Curvularia lunata [5]
  MIC: 20 µM (≈ 12.6 µg/mL)
Curvularia lunata [6]
  zone of inhibition at 20 µM: 12 mm
Curvularia lunata [7]
  zone of inhibition at 40 µM: 16 mm
Aspergillus flavus [8]
  MIC: > 80 µM
Curvularia lunata [9]
  zone of inhibition at 80 µM: 19 mm
Aspergillus flavus [10]
  inhibition zone (IZ): inactive
Aspergillus flavus [11]
  zone of inhibition at 40 µM: 9 mm
Aspergillus flavus [12]
  zone of inhibition at 80 µM: 11 mm
Aspergillus niger [13]
  MIC: 20 µM (≈ 12.6 µg/mL)
Aspergillus niger [14]
  zone of inhibition at 20 µM: 12 mm
Aspergillus niger [15]
  zone of inhibition at 40 µM: 14 mm
Aspergillus niger [16]
  zone of inhibition at 80 µM: 16 mm
Escherichia coli [17]
  MIC: 20 µM (≈ 12.6 µg/mL)
Escherichia coli [18]
  zone of inhibition at 20 µM: 21 mm
Escherichia coli [19]
  zone of inhibition at 40 µM: 21 mm
Escherichia coli [20]
  zone of inhibition at 80 µM: 23 mm
Pseudomonas aeruginosa [21]
  MIC: 20 µM (≈ 12.6 µg/mL)
Pseudomonas aeruginosa [22]
  zone of inhibition at 20 µM: 10 mm
Pseudomonas aeruginosa [23]
  zone of inhibition at 40 µM: 16 mm
Pseudomonas aeruginosa [24]
  zone of inhibition at 80 µM: 19 mm
Salmonella typhi [25]
  MIC: 20 µM (≈ 12.6 µg/mL)
Salmonella typhi [26]
  zone of inhibition at 20 µM: 10 mm
Salmonella typhi [27]
  zone of inhibition at 40 µM: 14 mm
Salmonella typhi [28]
  zone of inhibition at 80 µM: 17 mm
Bacillus cereus [29]
  MIC: 20 µM (≈ 12.6 µg/mL)
Bacillus cereus [30]
  diameter of the inhibition zone (DIZ): inactive
Bacillus cereus [31]
  zone of inhibition at 40 µM: 9 mm
Bacillus cereus [32]
  zone of inhibition at 80 µM: 12 mm
Staphylococcus aureus [33]
  MIC: 20 µM (≈ 12.6 µg/mL)
Staphylococcus aureus [34]
  zone of inhibition at 20 µM: 16 mm
Staphylococcus aureus [35]
  zone of inhibition at 40 µM: 18 mm
Staphylococcus aureus [36]
  zone of inhibition at 80 µM: 22 mm
